# Tests used:
# [1] = target: Protein kinase C delta type (Homo sapiens, UniProt Q05655); experiment: Binding affinity to GST-tagged PKCdelta expressed in Escherichia coli BL21(DE3) by fluorescence quenching
# Procedure, shortened: (§1)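 Isolated C1B subdomain made in E. coli as GST fusion, purified on glutathione-Sepharose, GST removed by thrombin, then ammonium sulfate precipitation and Superdex 75 gel filtration. Excitation 280 nm, intrinsic emission at 350 nm as (F0-F)/F, Hill fit gives EC50.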
# [2] = target: T1, Protein kinase C epsilon type (Homo sapiens, UniProt Q02156); experiment: Binding affinity to GST-tagged PKCepsilon expressed in Escherichia coli BL21(DE3) by fluorescence quenching; procedure, shortened: as §1
# T1 sequence (Q02156 whole entry): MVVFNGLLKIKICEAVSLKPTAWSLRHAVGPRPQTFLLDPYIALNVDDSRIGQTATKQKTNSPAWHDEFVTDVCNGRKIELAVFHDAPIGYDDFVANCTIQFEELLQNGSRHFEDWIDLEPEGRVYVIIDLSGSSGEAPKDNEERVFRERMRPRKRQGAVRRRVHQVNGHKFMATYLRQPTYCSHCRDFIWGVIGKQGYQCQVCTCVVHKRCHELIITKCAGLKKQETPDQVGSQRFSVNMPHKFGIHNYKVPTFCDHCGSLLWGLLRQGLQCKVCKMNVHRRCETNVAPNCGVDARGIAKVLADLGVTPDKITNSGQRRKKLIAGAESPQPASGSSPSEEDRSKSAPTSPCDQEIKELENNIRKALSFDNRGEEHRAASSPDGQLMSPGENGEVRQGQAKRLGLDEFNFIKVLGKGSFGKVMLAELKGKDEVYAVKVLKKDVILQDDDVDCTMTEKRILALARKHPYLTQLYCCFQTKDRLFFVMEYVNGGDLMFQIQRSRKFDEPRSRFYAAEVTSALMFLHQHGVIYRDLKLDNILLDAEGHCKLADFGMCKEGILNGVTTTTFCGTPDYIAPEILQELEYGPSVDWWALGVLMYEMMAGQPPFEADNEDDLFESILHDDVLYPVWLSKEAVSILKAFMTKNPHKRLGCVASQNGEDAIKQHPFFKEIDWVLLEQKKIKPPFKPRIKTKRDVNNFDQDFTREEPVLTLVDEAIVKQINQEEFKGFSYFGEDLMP
# [3] = target: Protein kinase C theta type (Homo sapiens, UniProt Q04759); experiment: Binding affinity to GST-tagged PKCtheta expressed in Escherichia coli BL21(DE3) by fluorescence quenching; procedure, shortened: as §1
# Chain of Protein kinase C theta type (Q04759 whole entry): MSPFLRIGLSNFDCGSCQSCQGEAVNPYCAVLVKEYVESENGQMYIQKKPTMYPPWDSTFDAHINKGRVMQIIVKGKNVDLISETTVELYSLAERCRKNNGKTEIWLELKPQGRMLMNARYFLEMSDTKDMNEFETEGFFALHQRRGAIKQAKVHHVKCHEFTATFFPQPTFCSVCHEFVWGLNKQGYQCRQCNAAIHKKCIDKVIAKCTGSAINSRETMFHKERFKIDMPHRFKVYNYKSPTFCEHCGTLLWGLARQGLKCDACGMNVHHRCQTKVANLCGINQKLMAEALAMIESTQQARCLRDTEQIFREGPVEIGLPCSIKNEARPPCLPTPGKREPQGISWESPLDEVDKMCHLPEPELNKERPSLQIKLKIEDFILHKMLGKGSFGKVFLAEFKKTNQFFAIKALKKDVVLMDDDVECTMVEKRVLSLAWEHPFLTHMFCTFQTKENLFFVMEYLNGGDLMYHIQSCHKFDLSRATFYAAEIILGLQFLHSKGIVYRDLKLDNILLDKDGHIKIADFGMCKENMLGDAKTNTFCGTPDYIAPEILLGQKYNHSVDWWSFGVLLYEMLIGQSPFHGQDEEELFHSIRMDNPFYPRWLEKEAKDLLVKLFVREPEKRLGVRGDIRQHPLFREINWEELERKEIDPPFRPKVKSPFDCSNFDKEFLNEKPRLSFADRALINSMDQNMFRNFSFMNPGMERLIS
# Chain of Protein kinase C delta type (Q05655 whole entry, the tested form may be a part): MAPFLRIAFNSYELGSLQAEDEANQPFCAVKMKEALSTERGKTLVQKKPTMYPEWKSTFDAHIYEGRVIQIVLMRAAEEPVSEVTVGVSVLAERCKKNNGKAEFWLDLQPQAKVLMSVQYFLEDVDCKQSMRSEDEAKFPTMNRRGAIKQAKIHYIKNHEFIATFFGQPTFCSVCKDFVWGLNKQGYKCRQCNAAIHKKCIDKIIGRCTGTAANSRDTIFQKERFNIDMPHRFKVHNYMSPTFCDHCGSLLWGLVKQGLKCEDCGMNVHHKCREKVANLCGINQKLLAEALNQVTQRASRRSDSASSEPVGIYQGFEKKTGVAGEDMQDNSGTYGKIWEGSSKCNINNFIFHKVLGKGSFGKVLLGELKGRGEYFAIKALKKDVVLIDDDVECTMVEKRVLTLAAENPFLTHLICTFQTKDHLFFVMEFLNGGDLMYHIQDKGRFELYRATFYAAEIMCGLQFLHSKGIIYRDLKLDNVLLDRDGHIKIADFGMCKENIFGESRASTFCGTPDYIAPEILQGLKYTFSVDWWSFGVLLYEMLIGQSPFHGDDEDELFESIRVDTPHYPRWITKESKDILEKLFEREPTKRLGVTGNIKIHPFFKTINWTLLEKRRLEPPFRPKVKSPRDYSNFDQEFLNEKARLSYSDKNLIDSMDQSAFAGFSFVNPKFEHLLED
EC50 [1] [µM],EC50 [2] [µM],EC50 [3] [µM],SMILES
12.5,11.1,6.57,O=C(/C=C(O)/C=C/c1ccc(O)c(O)c1)/C=C/c1ccc(O)c(O)c1
8.98,10.6,5.95,CCCCCCCCCCCCCCCCOc1ccc(/C=C/C(O)=C/C(=O)/C=C/c2ccc(O)c(OC)c2)cc1OC
7.49,14.3,8.67,CCCCCCCC/C=C\CCCCCCCC(=O)OC[C@H](CO)OC(=O)CCCCCCC/C=C\CCCCCCCC
8.69,9.79,4,CCCCCCCCOc1ccc(/C=C/C(O)=C/C(=O)/C=C/c2ccc(O)c(OC)c2)cc1OC

SMILES,EC50 [1] [µM],EC50 [2] [µM],EC50 [3] [µM]
CCCCCCCC(=O)OC[C@H](CO)OC(=O)CCCCCCC,–,–,5.24
COc1cc(/C=C/C(=O)CC(=O)/C=C/c2ccc(O)c(OC)c2)ccc1O [CURCUMIN],10.7,8.81,11.1
CCCCCCCCCCCCCC(=O)O[C@@H]1[C@@H](C)[C@@]2(O)[C@@H](C=C(CO)C[C@]3(O)C(=O)C(C)=C[C@@H]23)[C@@H]2C(C)(C)[C@]12OC(C)=O [PHORBOL MYRISTATE ACETATE],5.17,5.56,3.19
